Measured values published in ChEMBL document CHEMBL1806372, “Cytotoxic ring A-modified steroid analogues derived from Grundmann's ketone” (Eur J Med Chem, 2011).

Columns and labels:
Format in all cases: functional
PC-3 = test: Growth inhibition of human PC3 cells after 48 hrs by sulforhodamine B assay; details: PC-3, 48 h
In short: (§1)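 GI50, TGI and LC50 were derived from log concentration versus % growth inhibition curves for each cell line. GI50 is the concentration giving a 50% decrease in net cell growth. Insensitive lines are reported as greater than the highest concentration.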

OVCAR-3 = test: Cytotoxicity against human OVCAR3 cells after 48 hrs by sulforhodamine B assay; details: OVCAR-3, 48 h, read-out: LC50 (the source's name)
In short: (§2)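 NCI 60 human tumour cell line panel run to the NCI protocol. GI50, TGI and LC50 come from log concentration vs % growth inhibition curves for each cell line. Lines insensitive at the top concentration are reported with ">".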

SK-MEL-5 = test: Growth inhibition of human SK-MEL-5 cells after 48 hrs by sulforhodamine B assay; details: SK-MEL-5, 48 h; in short: as §1
SR = test: Cytotoxicity against human SR cells after 48 hrs by sulforhodamine B assay; details: read-out: LC50 (the source's name)
HOP-92 = test: Growth inhibition of human HOP92 cells after 48 hrs by sulforhodamine B assay; details: HOP-92, 48 h
In short: (§3)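 From log concentration versus % growth curves, GI50 (50% decrease in net growth), TGI (total growth inhibition) and LC50 (net 50% loss of initial cells) are derived for each line.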

SK-MEL-2 = test: Growth inhibition of human SK-MEL-2 cells after 48 hrs by sulforhodamine B assay; details: SK-MEL-2, 48 h; in short: as §1
UO-31 [1] = test: Growth inhibition of human UO31 cells after 48 hrs by sulforhodamine B assay; details: UO-31, 48 h
In short: (§4)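 NCI 60-cell panel five-dose assay. GI50, TGI and LC50 are derived from log concentration versus % growth inhibition curves. Cell lines insensitive at the top concentration are given a ">" prefix.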

SF-268 = test: Cytotoxicity against human SF268 cells after 48 hrs by sulforhodamine B assay; details: SF-268, 48 h, read-out: LC50 (the source's name); in short: as §2
SN12C = test: Growth inhibition of human SN12C cells after 48 hrs by sulforhodamine B assay; in short: as §4
MDA-MB-231 = test: Growth inhibition of human MDA-MB-231 cells after 48 hrs by sulforhodamine B assay; details: MDA-MB-231, 48 h; in short: as §1
MCF7 = test: Growth inhibition of human MCF7 cells after 48 hrs by sulforhodamine B assay; details: MCF7, 48 h; in short: as §1
Malme-3M = test: Cytotoxicity against human MALME-3M cells after 48 hrs by sulforhodamine B assay; details: read-out: LC50 (the source's name); in short: as §2
OVCAR-4 = test: Growth inhibition of human OVCAR4 cells after 48 hrs by sulforhodamine B assay; details: OVCAR-4, 48 h; in short: as §1
A498 = test: Growth inhibition of human A498 cells after 48 hrs by sulforhodamine B assay; details: A498, 48 h; in short: as §3
SK-MEL-28 = test: Growth inhibition of human SK-MEL-28 cells after 48 hrs by sulforhodamine B assay; details: SK-MEL-28, 48 h; in short: as §1
CAKI-1 = test: Growth inhibition of human Caki1 cells after 48 hrs by sulforhodamine B assay; details: CAKI-1, 48 h; in short: as §3
SNB-19 = test: Growth inhibition of human SNB19 cells after 48 hrs by sulforhodamine B assay; details: SNB-19, 48 h; in short: as §4
EKVX = test: Cytotoxicity against human EKVX cells after 48 hrs by sulforhodamine B assay; details: read-out: LC50 (the source's name); in short: as §2
T47D = test: Cytotoxicity against human T47D cells after 48 hrs by sulforhodamine B assay; details: read-out: LC50 (the source's name)
SK-OV-3 = test: Growth inhibition of human SKOV3 cells after 48 hrs by sulforhodamine B assay; details: SK-OV-3, 48 h; in short: as §4
RPMI-8226 = test: Growth inhibition of human RPMI8226 cells after 48 hrs by sulforhodamine B assay; details: RPMI-8226, 48 h; in short: as §1
BT-549 [2] = test: Cytotoxicity against human BT549 cells after 48 hrs by sulforhodamine B assay; details: BT-549, 48 h, read-out: LC50 (the source's name); in short: as §2
OVCAR-8 = test: Cytotoxicity against human OVCAR8 cells after 48 hrs by sulforhodamine B assay; details: OVCAR-8, 48 h, read-out: LC50 (the source's name); in short: as §2
K562 [3] = test: Growth inhibition of human K562 cells after 48 hrs by sulforhodamine B assay; details: K562, 48 h; in short: as §3
CCRF-CEM = test: Cytotoxicity against human CCRF-CEM cells after 48 hrs by sulforhodamine B assay; details: read-out: LC50 (the source's name); in short: as §2
NCI/ADR-RES = test: Growth inhibition of human NCI/ADR-RES cells after 48 hrs by sulforhodamine B assay; in short: as §1
UACC-257 = test: Cytotoxicity against human UACC257 cells after 48 hrs by sulforhodamine B assay; details: UACC-257, 48 h, read-out: LC50 (the source's name)
SF-539 = test: Growth inhibition of human SF539 cells after 48 hrs by sulforhodamine B assay; details: SF-539, 48 h; in short: as §1
SF-295 = test: Growth inhibition of human SF295 cells after 48 hrs by sulforhodamine B assay; details: SF-295, 48 h; in short: as §1
UACC-62 = test: Cytotoxicity against human UACC62 cells after 48 hrs by sulforhodamine B assay; details: UACC-62, 48 h, read-out: LC50 (the source's name)
RXF 393 = test: Growth inhibition of human RXF393 cells after 48 hrs by sulforhodamine B assay; details: RXF 393, 48 h; in short: as §1
BT-549 [4] = test: Growth inhibition of human BT549 cells after 48 hrs by sulforhodamine B assay; details: BT-549, 48 h; in short: as §3
NCI-H460 = test: Cytotoxicity against human NCI-H460 cells after 48 hrs by sulforhodamine B assay; details: NCI-H460, 48 h, read-out: LC50 (the source's name); in short: as §2
K562 [5] = test: Cytotoxicity against human K562 cells after 48 hrs by sulforhodamine B assay; details: K562, 48 h, read-out: LC50 (the source's name); in short: as §2
LOX IMVI = test: Cytotoxicity against human LOXIMVI cells after 48 hrs by sulforhodamine B assay; details: read-out: LC50 (the source's name); in short: as §2
OVCAR-5 = test: Cytotoxicity against human OVCAR5 cells after 48 hrs by sulforhodamine B assay; details: OVCAR-5, 48 h, read-out: LC50 (the source's name); in short: as §2
UO-31 [6] = test: Cytotoxicity against human UO31 cells after 48 hrs by sulforhodamine B assay; details: UO-31, 48 h, read-out: LC50 (the source's name)
KM12 = test: Cytotoxicity against human KM12 cells after 48 hrs by sulforhodamine B assay; details: KM12, 48 h, read-out: LC50 (the source's name); in short: as §2

Compound: CC(C)CCC[C@@H](C)[C@H]1CC[C@H]2C3=CCn4c(=O)ccc(=O)n4[C@@H]3CC[C@]12C
- GI50 (PC-3): 243 nM
- TGI (PC-3): 1110 nM
- CC50 (OVCAR-3): 4780 nM
- GI50 (SK-MEL-5): 563 nM
- TGI (SK-MEL-5): 1830 nM
- CC50 (SR): > 100000 nM
- GI50 (HOP-92): 175 nM
- TGI (HOP-92): 1030 nM
- GI50 (SK-MEL-2): 286 nM
- TGI (SK-MEL-2): 774 nM
- GI50 (UO-31 [1]): 237 nM
- TGI (UO-31 [1]): 1150 nM
- CC50 (SF-268): 5700 nM
- GI50 (SN12C): 388 nM
- TGI (SN12C): 1690 nM
- GI50 (MDA-MB-231): 1040 nM
- TGI (MDA-MB-231): 2540 nM
- GI50 (MCF7): 285 nM
- TGI (MCF7): 1240 nM
- CC50 (Malme-3M): 6380 nM
- GI50 (OVCAR-4): 686 nM
- TGI (OVCAR-4): 2110 nM
- GI50 (A498): 1060 nM
- TGI (A498): 2270 nM
- GI50 (SK-MEL-28): 512 nM
- TGI (SK-MEL-28): 1650 nM
- GI50 (CAKI-1): 179 nM
- TGI (CAKI-1): 577 nM
- GI50 (SNB-19): 1520 nM
- TGI (SNB-19): 3020 nM
- CC50 (EKVX): 7330 nM
- CC50 (T47D): 6290 nM
- GI50 (SK-OV-3): 1630 nM
- TGI (SK-OV-3): 2990 nM
- GI50 (RPMI-8226): 181 nM
- TGI (RPMI-8226): 601 nM
- CC50 (BT-549 [2]): 2970 nM
- CC50 (OVCAR-8): > 100000 nM
- GI50 (K562 [3]): 309 nM
- TGI (K562 [3]): 2020 nM
- CC50 (CCRF-CEM): > 100000 nM
- GI50 (NCI/ADR-RES): 417 nM
- TGI (NCI/ADR-RES): 1900 nM
- CC50 (UACC-257): 4320 nM
- GI50 (SF-539): 1470 nM
- TGI (SF-539): 2890 nM
- GI50 (SF-295): 110 nM
- TGI (SF-295): 627 nM
- CC50 (UACC-62): 5450 nM
- GI50 (RXF 393): 952 nM
- TGI (RXF 393): 2300 nM
- GI50 (BT-549 [4]): 312 nM
- TGI (BT-549 [4]): 876 nM
- CC50 (NCI-H460): 5730 nM
- CC50 (K562 [5]): > 100000 nM
- CC50 (LOX IMVI): 3520 nM
- CC50 (OVCAR-5): 7840 nM
- CC50 (UO-31 [6]): 4190 nM
- CC50 (KM12): 4440 nM

Compound: CC(C)CCC[C@@H](C)[C@H]1CC[C@H]2C3=CC[C@@H]4C(=O)C=CC(=O)[C@@H]4[C@@H]3CC[C@]12C
- GI50 (PC-3): 59 nM
- TGI (PC-3): 1570 nM
- CC50 (OVCAR-3): > 100000 nM
- GI50 (SK-MEL-5): 309 nM
- TGI (SK-MEL-5): 1000 nM
- CC50 (SR): > 100000 nM
- GI50 (HOP-92): 28 nM
- TGI (HOP-92): 86 nM
- GI50 (SK-MEL-2): 3370 nM
- TGI (SK-MEL-2): > 100000 nM
- GI50 (UO-31 [1]): 72 nM
- TGI (UO-31 [1]): 359 nM
- CC50 (SF-268): > 100000 nM
- GI50 (SN12C): 269 nM
- TGI (SN12C): > 100000 nM
- GI50 (MDA-MB-231): 343 nM
- TGI (MDA-MB-231): 1760 nM
- GI50 (MCF7): 112 nM
- TGI (MCF7): 757 nM
- CC50 (Malme-3M): > 100000 nM
- GI50 (OVCAR-4): 159 nM
- TGI (OVCAR-4): 498 nM
- GI50 (A498): 384 nM
- TGI (A498): 1120 nM
- GI50 (SK-MEL-28): 302 nM
- GI50 (CAKI-1): 279 nM
- TGI (CAKI-1): 633 nM
- GI50 (SNB-19): 654 nM
- TGI (SNB-19): > 100000 nM
- CC50 (EKVX): > 100000 nM
- CC50 (T47D): > 100000 nM
- GI50 (SK-OV-3): 688 nM
- GI50 (RPMI-8226): 107 nM
- TGI (RPMI-8226): 2230 nM
- CC50 (BT-549 [2]): > 100000 nM
- CC50 (OVCAR-8): > 8120 nM
- GI50 (K562 [3]): 249 nM
- TGI (K562 [3]): > 100000 nM
- CC50 (CCRF-CEM): > 100000 nM
- GI50 (NCI/ADR-RES): 275 nM
- CC50 (UACC-257): > 100000 nM
- GI50 (SF-539): 478 nM
- GI50 (SF-295): 141 nM
- TGI (SF-295): 539 nM
- CC50 (UACC-62): > 100000 nM
- GI50 (RXF 393): 201 nM
- TGI (RXF 393): 995 nM
- GI50 (BT-549 [4]): 427 nM
- TGI (BT-549 [4]): 2550 nM
- CC50 (NCI-H460): > 100000 nM
- CC50 (K562 [5]): > 100000 nM
- CC50 (LOX IMVI): > 4100 nM
- CC50 (OVCAR-5): > 100000 nM
- CC50 (UO-31 [6]): > 1750 nM
- CC50 (KM12): > 100000 nM
